How the values were obtained:
[1] = test system: CHO; assay: Cytotoxicity against CHO cells; assay type: cell-based; details: Cricetulus griseus
[2] = test system: LAD2; assay: Inhibition of human LAD2 cells degranulation preincubated for 30 mins before streptavidin stimulation measured after 30 mins by measuring beta-hexosaminidase activity; assay type: functional, cell-based
Outline: (§1)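 LAD2 mast cells sensitized overnight at 37 °C, 5% CO2 with 100 ng/ml biotin-IgE in StemPro-34 growth medium with 2 mM glutamine and 100 ng/ml SCF. They were washed into release buffer, plated at 10,000 cells/well, given drug for 30 min, then 125 ng/ml streptavidin for 30 min. Supernatant and freeze-thaw lysate were incubated 90 min at 37 °C with 1 mM p-nitrophenyl-N-acetyl-D-glucosamide, citrate pH 4.5.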

[3] = test system: LAD2; assay: Inhibition of human LAD2 cells degranulation at 1 uM preincubated for 30 mins before streptavidin stimulation measured after 30 mins by measuring beta-hexosaminidase activity; assay type: functional; outline: as §1
[4] = target: Calcium/calmodulin-dependent protein kinase type II subunit delta (Homo sapiens) (UniProt Q13557); assay: Inhibition of human CaMK2delta at 1 uM
[5] = target: Tyrosine-protein kinase Fgr (Homo sapiens) (UniProt P09769); assay: Inhibition of human Fgr at 1 uM
[6] = target: Serine/threonine-protein kinase Chk1 (Homo sapiens) (UniProt O14757); assay: Inhibition of human CHK1 at 1 uM
[7] = target: Tyrosine-protein kinase ITK/TSK (Homo sapiens) (UniProt Q08881); assay: Inhibition of human Itk at 1 uM
[8] = target: Aurora kinase A (Homo sapiens) (UniProt O14965); assay: Inhibition of human Aurora-A at 1 uM
[9] = target: Macrophage colony-stimulating factor 1 receptor (Homo sapiens) (UniProt P07333); assay: Inhibition of human Fms at 1 uM
[10] = target: Ribosomal protein S6 kinase alpha-6 (Homo sapiens) (UniProt Q9UK32); assay: Inhibition of human Rsk4 at 1 uM
[11] = target: Tyrosine-protein kinase ZAP-70 (Homo sapiens) (UniProt P43403); assay: Inhibition of human ZAP70 at 1 uM
[12] = target: ALK tyrosine kinase receptor (Homo sapiens) (UniProt Q9UM73); assay: Inhibition of human Alk at 1 uM
[13] = target: Proto-oncogene tyrosine-protein kinase Src (Homo sapiens) (UniProt P12931); assay: Inhibition of human cSRC at 1 uM
[14] = target: Protein kinase C epsilon type (Homo sapiens) (UniProt Q02156); assay: Inhibition of human PKCepsilon at 1 uM
[15] = target: Tyrosine-protein kinase HCK (Homo sapiens) (UniProt P08631); assay: Inhibition of human Hck at 1 uM
[16] = target: Protein-tyrosine kinase 2-beta (Homo sapiens) (UniProt Q14289); assay: Inhibition of human Pyk2 at 1 uM
[17] = target: Mitogen-activated protein kinase 10 (Homo sapiens) (UniProt P53779); assay: Inhibition of human JNK3 at 1 uM
[18] = target: Serine/threonine-protein kinase pim-1 (Homo sapiens) (UniProt P11309); assay: Inhibition of human Pim-1 at 1 uM
[19] = target: Vascular endothelial growth factor receptor 1 (Homo sapiens) (UniProt P17948); assay: Inhibition of human Flt1 at 1 uM
[20] = target: Inhibitor of nuclear factor kappa-B kinase subunit beta (Homo sapiens) (UniProt O14920); assay: Inhibition of human IKKbeta at 1 uM
[21] = target: Cyclin-dependent kinase 1/cyclin B1 (Homo sapiens) (UniProt P06493+P14635); assay: Inhibition of human CDK1/cyclinB at 1 uM; assay type: protein-complex assay
[22] = target: Tyrosine-protein kinase Lyn (Homo sapiens) (UniProt P07948); assay: Inhibition of human Lyn at 1 uM
[23] = target: Proto-oncogene tyrosine-protein kinase receptor Ret (Homo sapiens) (UniProt P07949); assay: Inhibition of human Ret at 1 uM
[24] = target: Tyrosine-protein kinase receptor UFO (Homo sapiens) (UniProt P30530); assay: Inhibition of human Axl at 1 uM
[25] = target: Focal adhesion kinase 1 (Homo sapiens) (UniProt Q05397); assay: Inhibition of human FAK at 1 uM
[26] = target: Mitogen-activated protein kinase kinase kinase 7 (Homo sapiens) (UniProt O43318); assay: Inhibition of human TAK1 at 1 uM
[27] = target: 3-phosphoinositide-dependent protein kinase 1 (PDPK1) (Homo sapiens) (UniProt O15530); assay: Inhibition of human PDK1 at 1 uM
[28] = target: High affinity nerve growth factor receptor (Homo sapiens) (UniProt P04629); assay: Inhibition of human TrkA at 1 uM
[29] = target: Receptor-type tyrosine-protein kinase FLT3 (Homo sapiens) (UniProt P36888); assay: Inhibition of human Flt3 at 1 uM
[30] = target: Tyrosine-protein kinase BTK (Homo sapiens) (UniProt Q06187); assay: Inhibition of human BTK at 1 uM
[31] = target: Fibroblast growth factor receptor 3 (Homo sapiens) (UniProt P22607); assay: Inhibition of human FGFR3 at 1 uM
[32] = target: Tyrosine-protein kinase Lck (Homo sapiens) (UniProt P06239); assay: Inhibition of human Lck at 1 uM
[33] = target: Casein kinase I isoform delta (Homo sapiens) (UniProt P48730); assay: Inhibition of human CK1delta at 1 uM
[34] = target: Dual specificity mitogen-activated protein kinase kinase 6 (Homo sapiens) (UniProt P52564); assay: Inhibition of human MKK6 at 1 uM
[35] = target: Protein kinase C gamma type (Homo sapiens) (UniProt P05129); assay: Inhibition of human PKCgamma at 1 uM
[36] = target: Glycogen synthase kinase-3 beta (Homo sapiens) (UniProt P49841); assay: Inhibition of human GSK3beta at 1 uM
[37] = target: Hepatocyte growth factor receptor (Homo sapiens) (UniProt P08581); assay: Inhibition of human Met at 1 uM
[38] = target: Glycogen synthase kinase-3 alpha (Homo sapiens) (UniProt P49840); assay: Inhibition of human GSK3alpha at 1 uM
[39] = target: Protein kinase C beta type (Homo sapiens) (UniProt P05771); assay: Inhibition of human PKCbeta2 at 1 uM
[40] = target: Tyrosine-protein kinase Yes (Homo sapiens) (UniProt P07947); assay: Inhibition of human Yes at 1 uM
[41] = target: Tyrosine-protein kinase Fyn (Homo sapiens) (UniProt P06241); assay: Inhibition of human Fyn at 1 uM
[42] = target: Rho-associated protein kinase 2 (Homo sapiens) (UniProt O75116); assay: Inhibition of human ROCK2 at 1 uM
[43] = target: MAP kinase-activated protein kinase 5 (Homo sapiens) (UniProt Q8IW41); assay: Inhibition of human PRAK at 1 uM

Sequence of Cyclin-dependent kinase 1/cyclin B1 (Homo sapiens) (P06493 whole entry, looked up): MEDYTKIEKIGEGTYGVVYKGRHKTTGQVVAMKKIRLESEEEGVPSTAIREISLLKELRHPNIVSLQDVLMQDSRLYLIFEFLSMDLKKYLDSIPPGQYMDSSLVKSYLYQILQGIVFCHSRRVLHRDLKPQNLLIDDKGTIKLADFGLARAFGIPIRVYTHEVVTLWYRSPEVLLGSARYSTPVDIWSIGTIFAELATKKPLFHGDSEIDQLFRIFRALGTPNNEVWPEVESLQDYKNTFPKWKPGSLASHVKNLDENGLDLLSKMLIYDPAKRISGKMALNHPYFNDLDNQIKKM
Sequence of Cyclin-dependent kinase 1/cyclin B1 (Homo sapiens) (P14635 whole entry, looked up): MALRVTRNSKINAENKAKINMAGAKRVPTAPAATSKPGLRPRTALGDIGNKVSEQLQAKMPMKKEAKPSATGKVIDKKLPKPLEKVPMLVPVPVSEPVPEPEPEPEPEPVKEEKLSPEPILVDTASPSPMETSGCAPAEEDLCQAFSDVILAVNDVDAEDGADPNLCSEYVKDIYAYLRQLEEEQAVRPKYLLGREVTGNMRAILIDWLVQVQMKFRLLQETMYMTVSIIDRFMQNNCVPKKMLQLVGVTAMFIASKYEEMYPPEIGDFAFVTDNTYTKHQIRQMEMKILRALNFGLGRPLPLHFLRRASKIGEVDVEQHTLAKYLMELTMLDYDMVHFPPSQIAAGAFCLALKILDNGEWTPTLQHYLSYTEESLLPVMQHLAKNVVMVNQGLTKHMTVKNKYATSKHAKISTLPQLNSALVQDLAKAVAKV
Sequence of Tyrosine-protein kinase BTK (Homo sapiens) (Q06187 whole entry): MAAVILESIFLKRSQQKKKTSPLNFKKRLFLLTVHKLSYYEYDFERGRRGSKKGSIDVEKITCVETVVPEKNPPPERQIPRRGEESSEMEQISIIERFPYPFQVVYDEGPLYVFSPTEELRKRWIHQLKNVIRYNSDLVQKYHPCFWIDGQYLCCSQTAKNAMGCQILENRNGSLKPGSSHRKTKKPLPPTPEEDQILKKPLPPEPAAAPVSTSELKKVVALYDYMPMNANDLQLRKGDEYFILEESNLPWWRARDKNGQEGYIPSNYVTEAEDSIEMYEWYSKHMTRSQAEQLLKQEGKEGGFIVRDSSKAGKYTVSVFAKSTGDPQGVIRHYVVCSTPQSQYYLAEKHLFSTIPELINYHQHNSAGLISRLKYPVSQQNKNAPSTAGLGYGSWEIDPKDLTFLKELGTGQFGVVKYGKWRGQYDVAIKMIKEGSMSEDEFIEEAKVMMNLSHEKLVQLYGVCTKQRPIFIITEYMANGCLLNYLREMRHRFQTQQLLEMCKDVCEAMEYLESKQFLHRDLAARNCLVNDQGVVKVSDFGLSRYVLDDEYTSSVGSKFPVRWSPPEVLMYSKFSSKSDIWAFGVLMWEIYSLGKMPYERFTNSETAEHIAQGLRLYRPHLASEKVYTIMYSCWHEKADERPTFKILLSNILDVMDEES
Sequence of High affinity nerve growth factor receptor (Homo sapiens) (P04629 33-796 limits assumed): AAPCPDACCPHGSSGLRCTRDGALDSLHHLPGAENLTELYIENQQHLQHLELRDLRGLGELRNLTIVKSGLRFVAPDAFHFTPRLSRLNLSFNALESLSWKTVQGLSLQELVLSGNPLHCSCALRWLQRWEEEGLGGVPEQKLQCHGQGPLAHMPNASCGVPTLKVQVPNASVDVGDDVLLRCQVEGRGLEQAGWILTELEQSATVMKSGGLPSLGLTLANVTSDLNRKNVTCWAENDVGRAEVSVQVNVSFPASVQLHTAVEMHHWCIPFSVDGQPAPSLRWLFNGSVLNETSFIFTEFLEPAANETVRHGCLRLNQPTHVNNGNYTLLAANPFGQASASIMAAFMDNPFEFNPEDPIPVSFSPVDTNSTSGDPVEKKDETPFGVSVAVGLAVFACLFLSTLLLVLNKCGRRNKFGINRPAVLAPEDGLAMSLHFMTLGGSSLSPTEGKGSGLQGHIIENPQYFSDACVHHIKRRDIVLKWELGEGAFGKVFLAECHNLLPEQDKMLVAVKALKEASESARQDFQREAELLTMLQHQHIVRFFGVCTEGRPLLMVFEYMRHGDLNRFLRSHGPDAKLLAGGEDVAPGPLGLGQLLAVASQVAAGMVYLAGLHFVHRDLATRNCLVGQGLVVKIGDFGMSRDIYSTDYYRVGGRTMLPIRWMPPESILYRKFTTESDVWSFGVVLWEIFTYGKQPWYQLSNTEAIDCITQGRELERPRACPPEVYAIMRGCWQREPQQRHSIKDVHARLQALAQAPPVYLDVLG
Sequence of Protein kinase C beta type (Homo sapiens) (P05771 2-671 limits assumed): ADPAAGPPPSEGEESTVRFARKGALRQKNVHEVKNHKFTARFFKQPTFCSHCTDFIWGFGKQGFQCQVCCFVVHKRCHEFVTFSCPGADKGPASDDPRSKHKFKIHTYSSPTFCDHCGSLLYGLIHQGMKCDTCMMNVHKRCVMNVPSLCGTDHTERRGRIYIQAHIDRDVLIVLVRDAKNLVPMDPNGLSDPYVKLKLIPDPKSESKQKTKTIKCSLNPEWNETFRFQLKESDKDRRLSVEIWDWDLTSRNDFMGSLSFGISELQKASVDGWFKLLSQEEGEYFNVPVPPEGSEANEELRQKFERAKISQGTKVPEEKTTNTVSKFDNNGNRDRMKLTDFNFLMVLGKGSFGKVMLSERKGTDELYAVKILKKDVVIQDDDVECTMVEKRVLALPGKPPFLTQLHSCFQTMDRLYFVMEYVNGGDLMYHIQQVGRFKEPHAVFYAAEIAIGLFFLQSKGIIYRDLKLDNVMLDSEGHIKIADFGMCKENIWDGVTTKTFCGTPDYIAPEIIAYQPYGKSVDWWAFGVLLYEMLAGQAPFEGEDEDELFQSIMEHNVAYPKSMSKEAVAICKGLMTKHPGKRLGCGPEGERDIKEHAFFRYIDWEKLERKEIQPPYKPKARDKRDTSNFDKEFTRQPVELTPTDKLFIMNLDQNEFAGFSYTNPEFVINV
Sequence of Mitogen-activated protein kinase kinase kinase 7 (Homo sapiens) (O43318 whole entry): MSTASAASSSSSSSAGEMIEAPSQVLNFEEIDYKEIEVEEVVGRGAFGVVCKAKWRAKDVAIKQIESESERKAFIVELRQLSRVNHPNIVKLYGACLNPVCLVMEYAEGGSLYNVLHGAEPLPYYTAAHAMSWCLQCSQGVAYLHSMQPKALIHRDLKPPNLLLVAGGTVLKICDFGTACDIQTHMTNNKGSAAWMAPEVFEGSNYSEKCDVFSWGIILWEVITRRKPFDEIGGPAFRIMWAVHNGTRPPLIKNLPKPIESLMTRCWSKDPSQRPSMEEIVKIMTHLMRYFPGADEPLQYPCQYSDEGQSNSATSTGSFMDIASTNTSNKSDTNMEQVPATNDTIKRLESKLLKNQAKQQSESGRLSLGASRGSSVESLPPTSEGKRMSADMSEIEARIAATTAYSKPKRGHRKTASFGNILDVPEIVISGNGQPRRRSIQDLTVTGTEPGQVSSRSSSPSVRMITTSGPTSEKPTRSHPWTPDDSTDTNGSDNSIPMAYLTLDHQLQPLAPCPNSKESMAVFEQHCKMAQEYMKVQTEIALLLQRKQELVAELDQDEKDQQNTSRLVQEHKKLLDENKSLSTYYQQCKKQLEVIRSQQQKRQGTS
Sequence of Tyrosine-protein kinase HCK (Homo sapiens) (P08631 2-526 limits assumed): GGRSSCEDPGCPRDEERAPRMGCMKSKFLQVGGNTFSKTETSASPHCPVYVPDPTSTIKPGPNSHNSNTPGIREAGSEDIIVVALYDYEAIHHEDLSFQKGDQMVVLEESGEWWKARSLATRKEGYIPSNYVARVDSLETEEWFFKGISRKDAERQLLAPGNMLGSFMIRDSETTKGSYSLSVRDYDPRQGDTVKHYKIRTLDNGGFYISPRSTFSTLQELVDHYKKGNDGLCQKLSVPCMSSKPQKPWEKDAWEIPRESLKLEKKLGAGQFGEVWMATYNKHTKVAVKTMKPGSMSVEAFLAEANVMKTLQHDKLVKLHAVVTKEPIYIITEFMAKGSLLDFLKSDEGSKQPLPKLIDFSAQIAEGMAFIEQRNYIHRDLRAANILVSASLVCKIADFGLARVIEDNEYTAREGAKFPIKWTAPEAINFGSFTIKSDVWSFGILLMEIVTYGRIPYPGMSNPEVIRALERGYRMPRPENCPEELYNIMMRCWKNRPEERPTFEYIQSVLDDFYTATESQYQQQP
Sequence of Calcium/calmodulin-dependent protein kinase type II subunit delta (Homo sapiens) (Q13557 whole entry): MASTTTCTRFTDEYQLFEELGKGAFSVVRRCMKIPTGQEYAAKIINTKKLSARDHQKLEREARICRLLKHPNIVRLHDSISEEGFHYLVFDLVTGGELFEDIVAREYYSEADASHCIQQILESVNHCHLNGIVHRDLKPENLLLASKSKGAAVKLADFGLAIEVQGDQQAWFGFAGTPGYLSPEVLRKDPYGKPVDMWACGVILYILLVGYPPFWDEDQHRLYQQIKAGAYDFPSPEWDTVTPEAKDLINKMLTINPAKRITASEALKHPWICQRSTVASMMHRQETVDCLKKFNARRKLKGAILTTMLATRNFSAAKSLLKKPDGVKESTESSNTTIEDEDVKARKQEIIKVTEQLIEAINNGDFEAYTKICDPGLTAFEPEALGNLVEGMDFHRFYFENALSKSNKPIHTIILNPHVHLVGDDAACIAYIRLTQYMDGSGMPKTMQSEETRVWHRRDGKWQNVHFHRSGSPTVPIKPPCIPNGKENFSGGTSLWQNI
Sequence of Serine/threonine-protein kinase Chk1 (Homo sapiens) (O14757 whole entry): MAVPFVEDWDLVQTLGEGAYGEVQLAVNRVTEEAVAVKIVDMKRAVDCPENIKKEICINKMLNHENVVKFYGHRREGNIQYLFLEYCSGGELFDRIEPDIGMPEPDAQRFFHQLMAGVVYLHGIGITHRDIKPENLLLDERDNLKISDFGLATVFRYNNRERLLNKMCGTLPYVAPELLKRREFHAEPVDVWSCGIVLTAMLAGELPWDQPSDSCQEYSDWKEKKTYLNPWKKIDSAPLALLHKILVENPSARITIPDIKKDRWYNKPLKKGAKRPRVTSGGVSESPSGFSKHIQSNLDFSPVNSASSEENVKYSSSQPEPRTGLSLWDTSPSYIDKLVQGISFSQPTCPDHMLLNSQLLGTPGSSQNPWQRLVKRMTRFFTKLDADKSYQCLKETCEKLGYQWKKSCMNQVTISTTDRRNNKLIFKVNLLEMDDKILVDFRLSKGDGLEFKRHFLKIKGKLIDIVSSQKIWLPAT

**Q.** For CNc1cc(Nc2cnccn2)nc(-c2ccnc(N3CCNCC3)c2)c1, which IC50 [1] is on record?
**A.** > 20000 nM

**Q.** What about the IC50 [2] of the same compound?
**A.** 188 nM

**Q.** What does the source list for O=C(Nc1cc(Nc2cnccn2)nc(-c2ccnc(N3CCNCC3)c2)c1)c1cccnc1?
**A.** IC50 [1]: > 20000 nM; IC50 [2]: 122 nM

**Q.** Oc1ccc(CNc2cc(Nc3cnccn3)nc(-c3ccnc(N4CCNCC4)c3)c2)cc1 was tested. Which IC50 [1] did it give?
**A.** > 20000 nM

**Q.** And the IC50 [2]?
**A.** 585 nM

**Q.** O=C(Nc1cc(Nc2cnccn2)nc(-c2ccnc(N3CCNCC3)c2)c1)C1CCNCC1 was tested. Which IC50 [1] did it give?
**A.** > 20000 nM

**Q.** And the inhibition at 1 µM [3]?
**A.** 14%

**Q.** Which results are given for O=C(Cc1cccnc1)Nc1cc(Nc2cnccn2)nc(-c2ccnc(N3CCNCC3)c2)c1?
**A.** IC50 [1]: > 20000 nM; IC50 [2]: 352 nM

**Q.** With c1cc(-c2cccc(Nc3cnccn3)n2)cc(N2CCNCC2)c1 as the compound, how does the IC50 [1] read?
**A.** > 15000 nM

**Q.** With FC(F)(F)c1ccnc(Nc2cccc(-c3ccnc(N4CCNCC4)c3)n2)c1 as the compound, how does the IC50 [1] read?
**A.** 1000 nM

**Q.** With FC(F)(F)c1ccnc(Nc2cccc(-c3cccc(N4CCNCC4)c3)n2)c1 as the compound, how does the IC50 [1] read?
**A.** 1000 nM

**Q.** What does the source list for O=C(Nc1cc(Nc2cnccn2)nc(-c2ccnc(N3CCNCC3)c2)c1)c1cncnc1?
**A.** IC50 [1]: > 20000 nM; IC50 [2]: 331 nM

**Q.** With O=C(Nc1cc(Nc2cnccn2)nc(-c2ccnc(N3CCNCC3)c2)c1)c1ccc(C(=O)O)nc1 as the compound, how does the IC50 [1] read?
**A.** > 20000 nM

**Q.** And the IC50 [2]?
**A.** 204 nM

**Q.** Cc1cc(C(=O)Nc2cc(Nc3cnccn3)nc(-c3ccnc(N4CCNCC4)c3)c2)n(C)n1 was tested. Which IC50 [1] did it give?
**A.** > 20000 nM

**Q.** What about the IC50 [2] of the same compound?
**A.** 169 nM

**Q.** Which results are given for Nc1cc(Nc2cnccn2)nc(-c2ccnc(N3CCNCC3)c2)c1?
**A.** inhibition [4]: < 50%; inhibition [5]: > 50%; inhibition [6]: < 50%; inhibition [7]: > 50%; inhibition [8]: < 50%; inhibition [9]: < 50%; inhibition [10]: < 50%; inhibition [11]: < 50%; inhibition [12]: < 50%; inhibition [13]: > 50%; inhibition [14]: < 50%; inhibition [15]: > 50%; inhibition [16]: < 50%; IC50 [1]: > 20000 nM; inhibition [17]: < 50%; inhibition [18]: < 50%; inhibition [19]: < 50%; inhibition [20]: < 50%; inhibition [21]: < 50%; inhibition [22]: > 50%; inhibition [23]: > 50%; inhibition [24]: < 50%; inhibition [25]: < 50%; inhibition [26]: < 50%; inhibition [27]: < 50%; inhibition [28]: < 50%; inhibition [29]: > 50%; inhibition [30]: > 50%; inhibition [31]: < 50%; inhibition [32]: > 50%; inhibition [33]: < 50%; inhibition [34]: < 50%; inhibition [35]: < 50%; inhibition [36]: < 50%; inhibition [37]: < 50%; inhibition [38]: > 50%; inhibition [39]: < 50%; inhibition [40]: > 50%; inhibition [41]: < 50%; IC50 [2]: 118 nM; inhibition [42]: < 50%; inhibition [43]: < 50%

**Q.** Which IC50 [1] does the source give for Cc1ccnc(Nc2cccc(-c3ccnc(N4CCNCC4)c3)n2)c1 here?
**A.** 1000 nM

**Q.** With O=C(Nc1cc(Nc2cnccn2)nc(-c2ccnc(N3CCNCC3)c2)c1)c1ccccc1 as the compound, how does the IC50 [1] read?
**A.** > 20000 nM

**Q.** What about the IC50 [2] of the same compound?
**A.** 362 nM

**Q.** With c1cc(Nc2cnccn2)nc(-c2ccnc(N3CCNCC3)c2)c1 as the compound, how does the IC50 [1] read?
**A.** > 15000 nM

**Q.** Which results are given for O=C(O)c1ccc(C(=O)Nc2cc(Nc3cnccn3)nc(-c3ccnc(N4CCNCC4)c3)c2)cc1?
**A.** IC50 [1]: > 20000 nM; IC50 [2]: 140 nM

**Q.** Which results are given for CC(=O)N1CCC(C(=O)Nc2cc(Nc3cnccn3)nc(-c3ccnc(N4CCNCC4)c3)c2)CC1?
**A.** IC50 [1]: > 20000 nM; IC50 [2]: 1000 nM
